Screening data: PubChem BioAssay, several laboratories
CHOP UPR activ: activators of apoptotic CHOP UPR arm, primary screen, cell-based, CHO-CHOP luciferase reporter, luminescence, uHTS. UPR activation; percent of tunicamycin response over DMSO baseline. activation, % at 10 µM. 0.34% of 330,000 active. AID 449763, 2010;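 active = at 10 µM dose, activation of 40% or more, normalized to positive control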;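 also: 100% = tunicamycin at 10 µg/mL and 0% = DMSO alone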
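System: CHO-CHOP luciferase reporter cell line; amount: 500 cells/well; buffer or medium: F12 medium containing 10% fetal bovine serum; incubation: 6 h compound exposure at 37 °C after overnight seeding; measured by: luciferase luminescence after 10 min with Steady-Glo reagent; evaluation: % reporter activation, DMSO baseline versus tunicamycin full activation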
CHOP inh: inhibitors of CHOP promoter induction, primary screen, cell-based, unfolded protein response, luciferase reporter | inhibition, % at 10 µM | 3.8% of 220,000 active | CHO-K1 CHOP-promoter luciferase, tunicamycin-induced, 15-18 h;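 active = compounds that reduced the stress-induced luciferase reporter signal by more than about 70% of percent inhibition, limit read from the data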;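 also: 0% = tunicamycin plus vehicle and 100% = wells without tunicamycin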
Dynein cargo inh: inhibitors of GR-EGFP nuclear translocation, primary screen, dynein cargo transport inhibitor project, imaging, high-content, 3617.4 mouse cells | 0.47% of 220,000 active | test concentration mostly 20 µM; stimulated with dexamethasone, 1 µM; active compounds read low | z-score, hits read low;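 active = plate z-score of nuclear minus cytoplasmic receptor signal below a set negative limit, without overly bright fluorescence or cell loss, cut at about -3.5 in these data, passing the limit was not always enough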;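 also: z-score of nuclear minus cytoplasmic ring GR-EGFP intensity difference per well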
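Buffer or medium: tet-free medium with charcoal-stripped serum / Also added: dexamethasone agonist, 1.0 µM final, for 30 min / Timing: induction 48 h, compound 1 h, agonist 30 min / Measured by: high-content fluorescence imaging after fixation / Read-out: nuclear-to-cytoplasmic GR-EGFP distribution per well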
Lmaj promast: Leishmania major promastigote growth inhibition, primary screen. Leishmania major promastigotes, resazurin fluorescence viability. inhibition, % at 10 µM. 9% of 200,000 active; in the data active = inhibition above about 50%;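 also: promastigotes grown with compound for 44 hours at 28 °C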
T cruzi repl: inhibitors of intracellular T. cruzi growth, primary screen, luminescence, NIH3T3 host cells; T. cruzi beta-gal in NIH3T3, 90 h; inhibition, % (no concentration beside the values); 1.4% of 300,000 active; AID 1885, 2009;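 active = mean inhibition across valid replicates above about 55%, limit read from the data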;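 also: signal also drops with host cell toxicity which is not excluded here; 0% = plate median of DMSO wells and 100% = zero luminescence signal; higher percent means less beta-gal luminescence so fewer parasites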
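System – NIH/3T3 host cells with β-galactosidase reporter T. cruzi · Doses – single 50 nL compound addition per well in DMSO · Reagent – 5000 T. cruzi trypomastigotes/well · Medium – Low-serum DMEM with 2% FBS · Timing – ≥90 h infection period, 3 h prior cell attachment · Evaluation – parasite load inhibition, % · Technique – GalScreen luminescence, 60 min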
UPR XBP1 act: activators of adaptive XBP1 UPR arm, primary screen, cell-based, CHO-XBP1 luciferase reporter, luminescence, uHTS; IRE1-XBP1 UPR activation; percent of tunicamycin response, DMSO as zero; activation, % at 20 µM; 0.33% of 330,000 active;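 active = versus positive control, 20 µM dose yields 30% or more activation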;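 also: 100% = tunicamycin at 10 µg/mL and 0% = DMSO only wells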
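assay system = CHO-XBP1 luciferase reporter cells | amount = 1000 cells/well | buffer or medium = F12 plus 10% FBS | compound dosing = single point, 20 µM final compound, 1% DMSO | incubation = 16-18 h cell attachment at 37 °C, then 6 h compound exposure | detection = Steady-Glo luminescence read | controls = tunicamycin 10 µg/mL and vehicle-only wells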
* hit, by the source's call; · = no result given. The entries come from a sample that favours hits as a whole.

SMILES	CHOP UPR activ	CHOP inh	Dynein cargo inh	Lmaj promast	T cruzi repl	UPR XBP1 act
CCCCCCOc1ccc(CN2CCN(CCO)CC2)cc1	2	5	-0.93	99*	52	-2
Clc1ccc(COC(Cn2ccnc2)c2ccc(Cl)cc2Cl)cc1 (centres undefined)	1	45	0.35	98*	47	-6
CC(=O)OC1N=C(c2ccccc2Cl)c2cc(Br)ccc2N(C)C1=O (centres undefined)	0	18	-1.1	·	-13	0
CN1CCN(c2ccc3ccccc3n2)CC1	·	6	·	·	·	·
COCCCn1c(-c2ccc(OC)cc2)cc(C(=O)NC2CCCCCCC2)c1C	2	58	-0.32	98*	14	-4
COc1ccc(OC)c(N=Cc2c(O)[nH]c(=O)[nH]c2=O)c1	0	·	·	·	-10	-1
O=C1NC(=S)N(c2ccc(F)cc2)C(=O)/C1=C/c1ccco1	1	·	·	·	-2	-2
CCc1ccc(CN2CCN(C(=O)Cc3ccccc3)CC2)cc1	-1	56	0.49	-6	43	0
COC(=O)C(O)(c1ccc(N(C)S(=O)(=O)c2ccccc2)cc1)C(F)(F)F (centres undefined)	3	25	1.1	100*	-3	-1
CCCc1[nH]nc2c1C1(C(=O)N(Cc3ccccc3)c3ccccc31)C(C(=O)OC)=C(N)O2 (centres undefined)	-2	27	1.2	82*	24	-2
COc1ccc(/C=N\N=C(N)N)cc1	0	1	-0.058	4	62*	0
COc1ccc(CN2CC=C(c3ccc(F)cc3)CC2)cc1Br	-1	·	·	·	44	0
COc1ccc(-[n+]2c(-c3ccccc3)cc(-c3ccc(C)cc3)cc2-c2ccccc2)cc1	32	·	·	·	61*	-2
CCCc1[nH]nc2c1C1(C(=O)N(CC(N)=O)c3ccccc31)C(C(=O)OC)=C(N)O2 (centres undefined)	-4	13	-0.11	-5	-13	0
CCOC(C(=O)OCC(O)CN(CC)CC)(c1ccccc1)c1ccccc1 (centres undefined)	-1	22	2.3	100*	3	-1
CCCN(CCC)[C@H]1CCc2c(F)ccc(O)c2C1	·	-4	·	·	·	·
Cc1ccc(OCC(=O)N2CCN(C3CCC(c4ccccc4)CC3)CC2)cc1 (centres undefined)	-1	93*	0.15	57*	41	0
O=C1NC(=O)N(Cc2ccc(F)cc2)C(=O)/C1=C\c1ccoc1	0	-52	-0.31	·	-15	2
CN1C(=O)/C(=C\c2ccc(N3CCCCCC3)cc2)C(=O)NC1=S	1	10	-0.32	·	-5	-2
CCCNC(=O)N1[C@H]2CC[C@@H]1C(C(=O)OC)=C(c1cccc(OC)c1OC)C2	-1	·	·	·	-2	1
O=C(COc1ccc(Cl)cc1Cl)N1CCN(C/C=C/c2ccccc2)CC1	1	42	0.25	89*	45	-1
C[C@]12CCC(=O)C=C1C=CC1C2CC[C@]2(C)C(=O)CCC12 (some centres undefined)	1	·	·	·	·	2
CO[C@H]1C=C2CCN(C)[C@H]2C2c3cc4c(cc3C(=O)O[C@@H]21)OCO4 (some centres undefined)	0	·	·	·	·	-10
Oc1c(Br)cc(Br)cc1Br	0	·	·	·	·	-1
COc1ccc2c(c1)CC1(CN2C)C(=O)NC(=O)N(c2ccc(C)cc2)C1=O (centres undefined)	-2	7	-0.2	-7	-11	-1
SMILES	CHOP UPR activ	CHOP inh	Dynein cargo inh	Lmaj promast	T cruzi repl	UPR XBP1 act
Cc1ncc(CN2CCCC(C(=O)c3cccc(OC(C)C)c3)C2)s1 (centres undefined)	1	37	-0.84	89*	47	3
CCCCCn1c(=O)c(C(=O)Nc2cnccn2)c(O)c2ccccc21	14	104*	-0.65	98*	-18	-2
COCCN1C(=O)NC(=O)/C(=C\c2ccc(Br)cc2)C1=O	-1	19	-0.25	-5	-2	2
Cc1cc(OCCN2CC2)c2ccccc2n1	2	-2	0.074	·	8	2
CCN1CCN(Cc2cc(Br)ccc2O)CC1	1	-61	0.35	85*	53	0
CCCCN1CCC(O)(c2ccccc2)C(C(=O)c2ccccc2)C1 (centres undefined)	3	-3	-0.85	97*	9	-6
Cc1ncc(CN2CCCC(C(=O)c3sccc3C)C2)s1 (centres undefined)	-1	-9	1.6	52*	19	-5
CCCNC(=O)c1c(N)n(Cc2ccc3c(c2)OCO3)c2nc3ccccc3nc12	0	75*	2.7	0	39	9
O=C(N/N=C/c1c(O)n(-c2ccccc2)c(=O)[nH]c1=O)c1ccncc1	1	1	0.88	91*	-10	0
CCOP(=O)(OCC)C(NC(=O)CC(C)C)C(Cl)(Cl)Cl (centres undefined)	-2	71*	-0.083	0	5	-1
CCOC(=O)c1ccc(N=Cc2c(O)n(-c3ccccc3F)c(=S)[nH]c2=O)cc1	0	42	-0.41	61*	-5	2
CCCCNC(=O)c1c(N)n(CCCOC)c2nc3ccccc3nc12	-1	93*	1.4	19	20	4
O=C(COc1ccc(Cl)cc1)N1CCN(Cc2ccc([N+](=O)[O-])cc2)CC1	4	-3	0.016	67*	26	2
CCN(CC)S(=O)(=O)N1CCC(C(=O)N2CCC3(CC2)OCCO3)CC1	0	8	0.22	3	-4	-2
COc1cc2c(cc1OC)C(C(=O)N(C)C1CCCCC1)C1CCCCN1C2=O (centres undefined)	0	-7	-0.072	59*	5	-1
CCCCN1C(=O)NC(=O)C2(Cc3c(nc4ccccn4c3=O)N3CCc4ccccc4C32)C1=O (centres undefined)	-3	31	-0.1	89*	19	1
C/C(=N\Nc1ccccc1)c1c(O)n(C)c(=O)n(C)c1=O	-1	60	-0.11	76*	53	-1
COc1cccc(CNCCc2cccc(F)c2)c1OC	0	·	·	·	59*	-2
O=C(NCc1cccnc1)Nc1ccc([N+](=O)[O-])cc1	1	·	·	·	2	-1
Cc1cc(N2CCNCC2)nc2ccccc12	-2	·	·	·	9	-2
